Assay results: ChEMBL document CHEMBL5576140, “Computational Design of Pore-Forming Peptides with Potent Antimicrobial and Anticancer Activities” (J Med Chem, 2024)
Active and inactive are the calls of the source. The rule behind the calls is not given here.

Assays:
Mus musculus [1] = assay: Induction of wound healing activity in immunosuppressed Balb/c mouse excisional dorsal wound infection model infected with Acinetobacter baumannii NCTC 13301 assessed as reduction in necrosis of epidermal tissue at wound edges at about 10 mg/kg treated for 7 days once daily; format: functional, organism-based; details: time 7.0 day
K562 [2] = assay: pH-dependent anticancer activity against human K562 cells in DMEM medium at 10 uM incubated for 1 hr; format: functional, cell-based
How it was run: (§1)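 Cells cultured in RPMI, DMEM or PBS, each adjusted to pH 8, 7 or 6, plus one unadjusted (~7.6). Peptide at 10 μM for only 1 h, to limit pH drift from CO₂-bicarbonate buffering. Cell viability read. Controls were melittin, ampicillin and PBS. Two independent repetitions; effects analysed by ANOVA.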

K562 [3] = assay: pH-dependent anticancer activity against human K562 cells in PBS medium at 10 uM incubated for 1 hr; format: functional, cell-based; how it was run: as §1
T47D = assay: Anti-cancer activity against human T47D cells incubated for 72 hrs by Cell Titer Glo assay; format: functional, cell-based
[4] = Toxicity in neutropenic CD-1 mouse deep thigh infection model infected with Acinetobacter baumannii ATCC 19606 assessed as body weight change at 0.16 mg/kg, ip measured after 4 days; format: organism-based; details: in vivo, 96 h, time 4 day
How it was run: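 Neutropenic mice infected intramuscularly in the right thigh with 10⁶ cells per mL of A. baumannii ATCC 19606. […] Body weight monitored for toxicity. Euthanasia 4 days post-infection (day 8). n = 6 per group, from three inocula.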

HCT-116 [5] = assay: Anti-cancer activity against human HCT-116 cells incubated for 72 hrs by Cell Titer Glo assay; format: functional, cell-based; details: HCT-116, 72 h
Staphylococcus aureus [6] = assay: Antimicrobial activity against Staphylococcus aureus NE934 harboring single transposon insertion mutation in staphopain B at 30 uM incubated for 18 hrs relative to control; format: functional
How it was run: (§2)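 CA-MRSA USA300 LAC derivative JE2 and single transposon insertion mutants derived from JE2, each lacking an extracellular protease gene, were exposed to peptides up to 30 μM. The read-out was percent growth inhibition. Peptides were dissolved in PBS, and tests were run in triplicate.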

MCF7 [7] = assay: Induction of apoptosis in human MCF7 cells in DMEM medium at pH 6 assessed as increase in cleaved PARP level at 5 uM; format: functional, cell-based
How it was run: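 MCF-7 cells treated with peptides at pH 6; apoptosis detected by immunoblotting for cleaved PARP and cleaved caspase-3.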

Monocyte = assay: Cytotoxicity against human monocytes assessed as deleterious effect upto 50 uM by flow cytometry; format: toxicity, cell-based
How it was run: (§3)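 Whole blood from a healthy donor treated with peptides up to 50 μM; effect on B and T lymphocytes, granulocytes and monocytes assessed.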

[8] = Cytotoxicity against human granulocytes assessed as deleterious effect upto 50 uM by flow cytometry; format: toxicity, cell-based; details: granulocyte; how it was run: as §3
Staphylococcus aureus [9] = assay: Antimicrobial activity against Staphylococcus aureus NE1506 harboring single transposon insertion mutation in V8 protease at 30 uM incubated for 18 hrs relative to control; format: functional; how it was run: as §2
[10] = Anti-cancer activity against human MEC-1 cells incubated for 24 hrs by WST assay; format: functional, cell-based; details: MEC1, 24 h
Enterococcus faecium = assay: Depolarization of cytoplasmic membrane in Enterococcus faecium ATCC 700221 at MIC measured for 45 mins by DiSC3-(5) dye based assay; format: functional, organism-based
How it was run: (§4)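 Bacteria loaded with membrane-potential dye DiSC3-(5), then treated with peptide at its MIC for the respective strain; depolarization read as rise in dye fluorescence; polymyxin B and levofloxacin as reference antibiotics.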

K562 [11] = assay: pH-dependent anticancer activity against human K562 cells in RPMI medium at 10 uM incubated for 1 hr; format: functional, cell-based; how it was run: as §1
Mus musculus [12] = assay: Induction of wound healing activity in immunosuppressed Balb/c mouse excisional dorsal wound infection model infected with Acinetobacter baumannii NCTC 13301 assessed as closed wound at about 10 mg/kg treated for 7 days once daily measured after 20 days; format: functional, organism-based; details: time 20.0 day
Klebsiella pneumoniae [13] = assay: Induction of outer membrane permeabilization in Klebsiella pneumoniae ATCC 13883 measured for 20 mins by NPN uptake assay; format: functional, organism-based
How it was run: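 Outer-membrane permeabilization of Gram-negative bacteria read as rise in fluorescence of the lipophilic dye NPN, which enters only when outer-membrane integrity is compromised. Peptides applied at their MIC against the respective strain; polymyxin B and levofloxacin as reference antibiotics. Triplicates.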

Klebsiella pneumoniae [14] = assay: Depolarization of cytoplasmic membrane in Klebsiella pneumoniae ATCC 13883 at MIC measured for 45 mins by DiSC3-(5) dye based assay; format: functional, organism-based; how it was run: as §4
[15] = Toxicity in immunosuppressed Balb/c mouse excisional dorsal wound infection model infected with Acinetobacter baumannii NCTC 13301 assessed as decrease in animal survival at about 10 mg/kg treated for 7 days once daily measured after 45 days; format: organism-based; details: in vivo, 1080 h, time 45 day
MCF7 [16] = assay: Anti-cancer activity against human MCF7 cells incubated for 72 hrs by Cell Titer Glo assay; format: functional, cell-based; details: MCF7, 72 h
K562 [17] = assay: Anti-cancer activity against human K562 cells at 10 uM incubated for 30 mins; format: functional, cell-based
Acinetobacter baumannii [18] = assay: Depolarization of cytoplasmic membrane in Acinetobacter baumannii ATCC 19606 at MIC measured for 45 mins by DiSC3-(5) dye based assay; format: functional, organism-based; how it was run: as §4
Escherichia coli [19] = assay: Depolarization of cytoplasmic membrane in Escherichia coli ATCC 11775 at MIC measured for 45 mins by DiSC3-(5) dye based assay; format: functional, organism-based; how it was run: as §4
NCI-H460 = assay: Anti-cancer activity against human NCI-H460 cells incubated for 72 hrs by Cell Titer Glo assay; format: functional, cell-based; details: NCI-H460, 72 h
MDA-MB-435 = assay: Anti-cancer activity against human MDA-MB-435 cells incubated for 72 hrs by Cell Titer Glo assay; format: functional, cell-based; details: MDA-MB-435, 72 h
HCT-116 [20] = assay: pH-dependent anticancer activity against human HCT-116 cells in RPMI medium at 10 uM incubated for 1 hr; format: functional, cell-based; how it was run: as §1
MOLM-13 = assay: Anti-cancer activity against human MOLM-13 cells incubated for 24 hrs by WST assay; format: functional, cell-based; details: MOLM-13, 24 h
SUD4 = assay: Anti-cancer activity against human SU-DHL-4 cells incubated for 24 hrs by WST assay; format: functional, cell-based; details: SU-DHL-4, 24 h
PC-3 = assay: Anti-cancer activity against human PC-3 cells incubated for 72 hrs by Cell Titer Glo assay; format: functional, cell-based; details: PC-3, 72 h
Escherichia coli [21] = assay: Induction of outer membrane permeabilization in Escherichia coli ATCC 11775 measured for 20 mins by NPN uptake assay; format: functional, organism-based
HCT-116 [22] = assay: pH-dependent anticancer activity against human HCT-116 cells in PBS medium at 10 uM incubated for 1 hr; format: functional, cell-based; how it was run: as §1
MCF7 [23] = assay: pH-dependent anticancer activity against human MCF7 cells in PBS medium at 10 uM incubated for 1 hr; format: functional, cell-based; how it was run: as §1
Mus musculus [24] = assay: Induction of wound healing activity in immunosuppressed Balb/c mouse excisional dorsal wound infection model infected with Acinetobacter baumannii NCTC 13301 assessed as reduction in wound expansion at about 10 mg/kg treated for 7 days once daily; format: functional, organism-based; details: time 7.0 day
HL-60 = assay: Anti-cancer activity against human HL-60 cells incubated for 72 hrs by Cell Titer Glo assay; format: functional, cell-based; details: HL-60, 72 h
HCT-15 = assay: Anti-cancer activity against human HCT-15 cells incubated for 72 hrs by Cell Titer Glo assay; format: functional, cell-based; details: HCT-15, 72 h
Acinetobacter baumannii [25] = assay: Induction of outer membrane permeabilization in Acinetobacter baumannii ATCC 19606 measured for 20 mins by NPN uptake assay; format: functional, organism-based

With H-KKKKLKKILKKLFQFINQLDNQLQDIKQNK-NH2 the Activity (Mus musculus [1]) was “Active”, the Activity (K562 [2]) was “Active” and the Activity (K562 [3]) was “Active”. The IC50 (T47D) was 1000 nM, the Activity [4] was “Non-Toxic” and the IC50 (HCT-116 [5]) was 1000 nM. The inhibition at 30 µM (Staphylococcus aureus [6]) was < 45%, the Activity (MCF7 [7]) was “Active” and the Activity (Monocyte) was “Non-Toxic”. For the same substance, the Activity [8] was “Non-Toxic”, the inhibition at 30 µM (Staphylococcus aureus [9]) was < 45% and the IC50 [10] was ≤ 10000 nM. For the same substance, the Activity (Enterococcus faecium) was “Active”, the Activity (K562 [11]) was “Active” and the Activity (Mus musculus [12]) was “Active”. For the same substance, the Activity (Klebsiella pneumoniae [13]) was “Active”, the Activity (Klebsiella pneumoniae [14]) was “Active” and the Activity [15] was “Toxic”. For the same substance, the IC50 (MCF7 [16]) was 1000 nM, the Activity (K562 [17]) was “Active” and the Activity (Acinetobacter baumannii [18]) was “Active”. The Activity (Escherichia coli [19]) was “Active”, the IC50 (NCI-H460) was 1000 nM and the IC50 (MDA-MB-435) was 1000 nM. For the same substance, the Activity (HCT-116 [20]) was “Active”, the IC50 (MOLM-13) was ≤ 10000 nM and the IC50 (SUD4) was ≤ 10000 nM. For the same substance, the IC50 (PC-3) was 1000 nM, the Activity (Escherichia coli [21]) was “Active” and the Activity (HCT-116 [22]) was “Active”. For the same substance, the Activity (MCF7 [23]) was “Active”, the Activity (Mus musculus [24]) was “Active” and the IC50 (HL-60) was 1000 nM. The IC50 (HCT-15) was 1000 nM and the Activity (Acinetobacter baumannii [25]) was “inactive”.
